Activity and concentration data for 1 molecule are collected here from ChEMBL document CHEMBL4382192, “Discovery of a potent dual ALK and EGFR T790M inhibitor” (Eur J Med Chem, 2017).

SMILES strings stand for the structures.

Data set [1] concerns the target Myosin-IIIb (Homo sapiens) (UniProt Q8WXR4). The data set is described as follows: Binding affinity to wild-type human partial length MYO3B (M1 to D357 residues) expressed in bacterial expression system assessed as residual binding level at 1 uM by Kinomescan method relative to control.
For data set [2], the target named is Tyrosine-protein kinase Yes (Homo sapiens) (UniProt P07947). As to the kind of experiment: Binding affinity to wild-type human partial length YES (T257 to L543 residues) expressed in bacterial expression system assessed as residual binding level at 1 uM by Kinomescan method relative to control.
Sequence of Tyrosine-protein kinase Yes (Homo sapiens) (P07947 2-543 limits assumed): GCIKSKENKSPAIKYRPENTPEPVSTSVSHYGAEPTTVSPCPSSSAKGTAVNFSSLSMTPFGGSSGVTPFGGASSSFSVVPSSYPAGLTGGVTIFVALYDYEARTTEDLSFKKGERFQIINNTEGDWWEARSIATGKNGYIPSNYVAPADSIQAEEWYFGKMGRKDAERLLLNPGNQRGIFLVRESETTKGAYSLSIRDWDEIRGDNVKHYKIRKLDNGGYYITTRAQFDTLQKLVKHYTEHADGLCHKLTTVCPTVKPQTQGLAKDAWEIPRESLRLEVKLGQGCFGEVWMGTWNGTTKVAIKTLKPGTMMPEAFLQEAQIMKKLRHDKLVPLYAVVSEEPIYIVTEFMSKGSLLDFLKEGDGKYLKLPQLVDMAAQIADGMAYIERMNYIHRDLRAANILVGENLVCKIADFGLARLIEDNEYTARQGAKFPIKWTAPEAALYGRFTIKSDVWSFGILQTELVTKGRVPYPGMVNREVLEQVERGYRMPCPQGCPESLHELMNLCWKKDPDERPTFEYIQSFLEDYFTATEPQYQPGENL
The target of data set [3] is Phosphatidylinositol 4-phosphate 3-kinase C2 domain-containing subunit beta (Homo sapiens) (UniProt O00750). The data set is described as follows: Binding affinity to wild-type human partial length PIK3C2B (M1 to L1634 residues) expressed in mammalian expression system assessed as residual binding level at 1 uM by Kinomescan method relative to control.
Data set [4] deals with Serine/threonine-protein kinase Nek5 (Homo sapiens) (UniProt Q6P3R8). The data set is described as follows: Binding affinity to wild-type human partial length NEK5 (M1 to M279 residues) expressed in bacterial expression system assessed as residual binding level at 1 uM by Kinomescan method relative to control.
Data set [5] deals with Epidermal growth factor receptor (Homo sapiens), P00533 [G719C]. The data set is described as follows: Binding affinity to human partial length EGFR G719C mutant (R669 to V1011 residues) expressed in bacterial expression system assessed as residual binding level at 1 uM by Kinomescan method relative to control. A digest of the protocol: (§1)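 Kinome-wide selectivity panel run by the KINOMEscan method, with the test compound at a single concentration of 1 μM. Wild-type and mutant kinases were profiled in the same screen.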

In data set [6] the target is Dual serine/threonine and tyrosine protein kinase (Homo sapiens) (UniProt Q6XUX3). The data set is described as follows: Binding affinity to wild-type human full length RIPK5 (M1 to T929 residues) expressed in mammalian expression system assessed as residual binding level at 1 uM by Kinomescan method relative to control.
For data set [7], the target named is Activin receptor type-1 (Homo sapiens) (UniProt Q04771). The data set is described as follows: Binding affinity to wild-type human ACVR1 (C188 to C509 residues) expressed in bacterial expression system assessed as residual binding level at 1 uM by Kinomescan method relative to control.
Data set [8] concerns the target Misshapen-like kinase 1 (Homo sapiens) (UniProt Q8N4C8). The data set is described as follows: Binding affinity to wild-type human partial length MINK (M1 to K312 residues) expressed in mammalian expression system assessed as residual binding level at 1 uM by Kinomescan method relative to control.
Data set [9] concerns Phosphatidylinositol 4,5-bisphosphate 3-kinase catalytic subunit alpha isoform (Homo sapiens), P42336 [E545K]. The data set is described as follows: Binding affinity to human partial length PIK3CA E545K mutant (R108 to N1068 residues) expressed in mammalian expression system assessed as residual binding level at 1 uM by Kinomescan method relative to control.
Data set [10] concerns the target Glycogen synthase kinase-3 alpha (Homo sapiens) (UniProt P49840). As to the kind of experiment: Binding affinity to wild-type human full length GSK3A (M1 to S483 residues) expressed in bacterial expression system assessed as residual binding level at 1 uM by Kinomescan method relative to control. In a few lines: (§2)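 Single-point kinome-wide KINOMEscan binding panel, test compound at 1 μM, run by the provider's standard protocol.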

The target of data set [11] is Fibroblast growth factor receptor 4 (Homo sapiens) (UniProt P22455). The data set is described as follows: Binding affinity to wild-type human partial length FGFR4 (G402 to E713 residues) expressed in bacterial expression system assessed as residual binding level at 1 uM by Kinomescan method relative to control.
The target in data set [12] is G protein-coupled receptor kinase 4 (Homo sapiens) (UniProt P32298). The data set is described as follows: Binding affinity to wild-type human full length GRK4 (M1 to C578 residues) expressed in bacterial expression system assessed as residual binding level at 1 uM by Kinomescan method relative to control.
A short description of data set [13]: Drug uptake in mouse lung at 2 mg/kg, iv after 8 hrs. The following applies: read-out: Drug uptake. Type of data set: ADME, organism-based.
Data set [14] has as its target Protein kinase C delta type (Homo sapiens) (UniProt Q05655). The data set is described as follows: Binding affinity to wild-type human partial length PRKCD (Q328 to D676 residues) expressed in bacterial expression system assessed as residual binding level at 1 uM by Kinomescan method relative to control.
Data set [15] has as its target Serine/threonine-protein kinase PAK 1 (Homo sapiens) (UniProt Q13153). As to the kind of experiment: Binding affinity to wild-type human partial length PAK1 (S149 to H545 residues) expressed in bacterial expression system assessed as residual binding level at 1 uM by Kinomescan method relative to control.
In data set [16] the test system is Phosphatidylinositol 4,5-bisphosphate 3-kinase catalytic subunit alpha isoform (Homo sapiens), P42336 [C420R]. As to the kind of experiment: Binding affinity to human partial length PIK3CA C420R mutant (R108 to N1068 residues) expressed in mammalian expression system assessed as residual binding level at 1 uM by Kinomescan method relative to control.
Data set [17] concerns the target SRSF protein kinase 1 (Homo sapiens) (UniProt Q96SB4). The data set is described as follows: Binding affinity to wild-type human full length SRPK1 (M1 to S655 residues) expressed in bacterial expression system assessed as residual binding level at 1 uM by Kinomescan method relative to control. In a few lines:
as §2

Data set [18] concerns the target Tyrosine-protein kinase ITK/TSK (Homo sapiens) (UniProt Q08881). As to the kind of experiment: Binding affinity to wild-type human partial length ITK (R335 to L620 residues) expressed in bacterial expression system assessed as residual binding level at 1 uM by Kinomescan method relative to control.
The target in data set [19] is Protein kinase C eta type (Homo sapiens) (UniProt P24723). As to the kind of experiment: Binding affinity to wild-type human partial length PRKCH (S324 to P683 residues) expressed in bacterial expression system assessed as residual binding level at 1 uM by Kinomescan method relative to control.
The target in data set [20] is Ankyrin repeat and protein kinase domain-containing protein 1 (Homo sapiens) (UniProt Q8NFD2). The data set is described as follows: Binding affinity to wild-type human partial length ANKK1 (M1 to A305 residues) expressed in mammalian expression system assessed as residual binding level at 1 uM by Kinomescan method relative to control.
Data set [21] has as its target Cyclin-dependent kinase-like 5 (Homo sapiens) (UniProt O76039). As to the kind of experiment: Binding affinity to wild-type human partial length CDKL5 (M1 to S337 residues) expressed in mammalian expression system assessed as residual binding level at 1 uM by Kinomescan method relative to control.
Data set [22] relates to Epidermal growth factor receptor (Homo sapiens), P00533 [UNDEFINED MUTATION]. As to the kind of experiment: Binding affinity to human partial length EGFR E746-A750del mutant expressed in bacterial expression system assessed as residual binding level at 1 uM by Kinomescan method relative to control. In a few lines:
as §1

Data set [23] concerns the target Ribosomal protein S6 kinase alpha-2 (Homo sapiens) (UniProt Q15349). As to the kind of experiment: Binding affinity to wild-type human partial length N-terminal RSK3 kinase domain 1 (M1 to Q385 residues) expressed in bacterial expression system assessed as residual binding level at 1 uM by Kinomescan method relative to control.
Data set [24] deals with Epidermal growth factor receptor (Homo sapiens), P00533 [UNDEFINED MUTATION]. As to the kind of experiment: Binding affinity to human partial length EGFR L747-E749del/A750P mutant expressed in bacterial expression system assessed as residual binding level at 1 uM by Kinomescan method relative to control. A digest of the protocol: as §1

Sequence of Misshapen-like kinase 1 (Homo sapiens) (Q8N4C8 whole entry, looked up, the tested form may be a part, canonical isoform): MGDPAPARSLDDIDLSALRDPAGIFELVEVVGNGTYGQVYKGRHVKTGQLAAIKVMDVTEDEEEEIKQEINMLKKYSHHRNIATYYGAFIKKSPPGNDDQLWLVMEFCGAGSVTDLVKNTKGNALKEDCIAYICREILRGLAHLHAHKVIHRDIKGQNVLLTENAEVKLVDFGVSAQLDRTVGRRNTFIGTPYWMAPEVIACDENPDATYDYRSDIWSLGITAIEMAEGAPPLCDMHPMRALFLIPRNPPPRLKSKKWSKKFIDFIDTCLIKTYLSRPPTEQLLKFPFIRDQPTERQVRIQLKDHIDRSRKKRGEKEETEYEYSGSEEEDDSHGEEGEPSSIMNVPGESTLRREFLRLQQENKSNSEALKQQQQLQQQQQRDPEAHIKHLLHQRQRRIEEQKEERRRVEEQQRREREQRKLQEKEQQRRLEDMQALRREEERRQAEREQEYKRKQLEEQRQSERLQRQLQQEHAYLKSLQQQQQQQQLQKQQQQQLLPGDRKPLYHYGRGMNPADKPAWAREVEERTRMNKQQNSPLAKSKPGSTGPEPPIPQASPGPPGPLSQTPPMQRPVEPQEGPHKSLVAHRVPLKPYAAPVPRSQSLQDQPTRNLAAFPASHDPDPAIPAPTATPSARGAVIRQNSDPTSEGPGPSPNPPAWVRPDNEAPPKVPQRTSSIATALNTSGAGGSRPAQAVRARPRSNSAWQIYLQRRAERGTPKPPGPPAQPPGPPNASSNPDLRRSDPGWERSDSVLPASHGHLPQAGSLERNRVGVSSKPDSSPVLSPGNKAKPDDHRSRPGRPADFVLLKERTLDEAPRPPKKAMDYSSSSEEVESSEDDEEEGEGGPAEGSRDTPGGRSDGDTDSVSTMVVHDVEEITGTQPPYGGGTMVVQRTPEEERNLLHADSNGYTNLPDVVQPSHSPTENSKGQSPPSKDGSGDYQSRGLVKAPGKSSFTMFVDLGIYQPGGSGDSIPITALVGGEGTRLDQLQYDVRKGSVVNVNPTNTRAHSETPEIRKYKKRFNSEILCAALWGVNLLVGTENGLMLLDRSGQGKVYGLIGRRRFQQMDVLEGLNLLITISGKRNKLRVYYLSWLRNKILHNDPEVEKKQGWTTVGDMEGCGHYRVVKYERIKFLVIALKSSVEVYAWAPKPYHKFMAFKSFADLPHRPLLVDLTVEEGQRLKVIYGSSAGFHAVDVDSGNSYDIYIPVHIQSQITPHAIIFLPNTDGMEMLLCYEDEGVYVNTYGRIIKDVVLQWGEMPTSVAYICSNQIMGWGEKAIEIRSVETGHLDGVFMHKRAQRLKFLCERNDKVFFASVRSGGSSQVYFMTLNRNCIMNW
Sequence of Myosin-IIIb (Homo sapiens) (Q8WXR4 whole entry, the tested form may be a part): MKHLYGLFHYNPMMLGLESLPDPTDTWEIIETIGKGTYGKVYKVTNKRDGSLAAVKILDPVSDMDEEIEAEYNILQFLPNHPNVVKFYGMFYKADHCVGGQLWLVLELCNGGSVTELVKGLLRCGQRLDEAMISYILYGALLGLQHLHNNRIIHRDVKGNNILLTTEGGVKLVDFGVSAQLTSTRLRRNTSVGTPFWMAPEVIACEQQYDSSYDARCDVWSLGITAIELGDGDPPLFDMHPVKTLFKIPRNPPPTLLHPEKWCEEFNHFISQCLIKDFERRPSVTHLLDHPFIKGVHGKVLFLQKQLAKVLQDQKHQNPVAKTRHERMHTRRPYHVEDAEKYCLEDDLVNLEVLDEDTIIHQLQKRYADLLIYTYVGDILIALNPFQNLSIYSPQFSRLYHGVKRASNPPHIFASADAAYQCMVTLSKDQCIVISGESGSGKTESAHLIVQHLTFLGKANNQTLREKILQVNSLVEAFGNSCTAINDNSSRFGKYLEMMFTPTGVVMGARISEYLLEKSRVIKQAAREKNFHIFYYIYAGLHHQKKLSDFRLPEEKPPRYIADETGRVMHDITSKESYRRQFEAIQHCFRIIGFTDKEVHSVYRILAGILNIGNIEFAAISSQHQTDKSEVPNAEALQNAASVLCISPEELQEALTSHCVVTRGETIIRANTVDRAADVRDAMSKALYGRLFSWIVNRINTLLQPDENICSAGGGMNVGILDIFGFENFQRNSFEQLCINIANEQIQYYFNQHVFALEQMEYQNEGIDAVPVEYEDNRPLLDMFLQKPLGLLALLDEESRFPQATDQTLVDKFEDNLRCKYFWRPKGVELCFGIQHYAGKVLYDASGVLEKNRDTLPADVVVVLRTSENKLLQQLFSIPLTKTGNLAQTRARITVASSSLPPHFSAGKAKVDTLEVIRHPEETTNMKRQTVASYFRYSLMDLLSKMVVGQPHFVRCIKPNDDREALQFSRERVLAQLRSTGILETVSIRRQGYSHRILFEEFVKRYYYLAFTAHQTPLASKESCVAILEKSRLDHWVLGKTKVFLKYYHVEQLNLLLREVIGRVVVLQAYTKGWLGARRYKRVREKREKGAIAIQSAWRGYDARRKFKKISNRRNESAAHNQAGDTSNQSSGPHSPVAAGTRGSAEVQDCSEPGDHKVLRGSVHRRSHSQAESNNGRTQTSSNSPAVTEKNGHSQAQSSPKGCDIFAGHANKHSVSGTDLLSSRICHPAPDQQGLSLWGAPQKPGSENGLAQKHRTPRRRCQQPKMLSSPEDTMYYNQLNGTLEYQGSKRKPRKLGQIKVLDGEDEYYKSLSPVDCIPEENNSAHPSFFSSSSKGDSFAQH
Sequence of SRSF protein kinase 1 (Homo sapiens) (Q96SB4 whole entry, the tested form may be a part): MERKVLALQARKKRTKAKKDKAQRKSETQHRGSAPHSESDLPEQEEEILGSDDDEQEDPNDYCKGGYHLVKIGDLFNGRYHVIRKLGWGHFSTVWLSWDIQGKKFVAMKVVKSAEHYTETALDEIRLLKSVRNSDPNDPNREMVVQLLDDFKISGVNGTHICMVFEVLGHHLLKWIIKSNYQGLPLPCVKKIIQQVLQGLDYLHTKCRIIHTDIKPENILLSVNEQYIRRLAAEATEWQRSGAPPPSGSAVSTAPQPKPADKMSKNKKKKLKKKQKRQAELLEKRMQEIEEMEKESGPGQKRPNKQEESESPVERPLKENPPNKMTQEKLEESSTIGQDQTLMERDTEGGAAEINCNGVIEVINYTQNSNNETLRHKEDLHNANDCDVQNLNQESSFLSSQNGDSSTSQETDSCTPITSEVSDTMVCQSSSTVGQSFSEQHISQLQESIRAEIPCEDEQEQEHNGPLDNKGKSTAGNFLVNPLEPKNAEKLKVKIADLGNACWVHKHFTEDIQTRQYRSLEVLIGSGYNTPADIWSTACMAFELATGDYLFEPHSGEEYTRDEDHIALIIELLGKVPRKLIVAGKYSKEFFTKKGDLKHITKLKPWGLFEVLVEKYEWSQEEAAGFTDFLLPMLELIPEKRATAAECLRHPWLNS
Sequence of Ribosomal protein S6 kinase alpha-2 (Homo sapiens) (Q15349 whole entry, the tested form may be a part): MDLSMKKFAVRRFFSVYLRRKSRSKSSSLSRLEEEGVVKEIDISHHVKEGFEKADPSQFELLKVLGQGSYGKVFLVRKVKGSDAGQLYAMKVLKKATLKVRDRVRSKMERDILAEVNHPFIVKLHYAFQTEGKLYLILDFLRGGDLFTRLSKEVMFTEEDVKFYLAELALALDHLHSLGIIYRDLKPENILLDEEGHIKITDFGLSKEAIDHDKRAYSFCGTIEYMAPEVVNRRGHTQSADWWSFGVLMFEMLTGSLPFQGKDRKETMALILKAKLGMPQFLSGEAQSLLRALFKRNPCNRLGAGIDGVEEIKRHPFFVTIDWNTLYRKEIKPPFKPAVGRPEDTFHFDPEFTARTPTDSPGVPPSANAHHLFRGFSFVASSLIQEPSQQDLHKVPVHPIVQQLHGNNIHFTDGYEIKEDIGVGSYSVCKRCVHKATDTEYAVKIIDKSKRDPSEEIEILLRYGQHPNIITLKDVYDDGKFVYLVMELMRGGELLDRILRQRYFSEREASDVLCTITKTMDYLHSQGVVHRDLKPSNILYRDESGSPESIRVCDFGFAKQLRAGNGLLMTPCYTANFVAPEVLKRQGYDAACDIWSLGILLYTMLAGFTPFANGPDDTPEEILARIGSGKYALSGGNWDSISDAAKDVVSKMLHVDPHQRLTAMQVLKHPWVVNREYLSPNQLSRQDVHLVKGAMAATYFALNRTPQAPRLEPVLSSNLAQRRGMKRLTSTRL
Sequence of Glycogen synthase kinase-3 alpha (Homo sapiens) (P49840 2-483 limits assumed): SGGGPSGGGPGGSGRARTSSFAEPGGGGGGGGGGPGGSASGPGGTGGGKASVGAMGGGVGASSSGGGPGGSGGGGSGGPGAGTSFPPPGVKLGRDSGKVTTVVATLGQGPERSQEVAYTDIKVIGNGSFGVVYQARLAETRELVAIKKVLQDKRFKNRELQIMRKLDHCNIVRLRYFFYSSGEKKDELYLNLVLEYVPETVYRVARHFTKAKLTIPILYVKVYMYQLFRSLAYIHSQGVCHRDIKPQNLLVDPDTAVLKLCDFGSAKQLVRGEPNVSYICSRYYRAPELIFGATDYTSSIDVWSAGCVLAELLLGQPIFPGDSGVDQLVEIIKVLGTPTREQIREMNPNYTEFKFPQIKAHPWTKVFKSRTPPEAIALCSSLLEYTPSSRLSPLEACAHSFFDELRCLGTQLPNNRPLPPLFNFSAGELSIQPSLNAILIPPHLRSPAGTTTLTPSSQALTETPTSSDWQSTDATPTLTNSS

`C=CC(=O)Nc1cc(Nc2ncc(Cl)c(Nc3ccccc3S(=O)(=O)C(C)C)n2)c(OC)cc1N(C)CCN(C)C`: the Activity in data set [1] is 1.8%; in data set [2], 17%; in data set [3], 69%; in data set [4], 80%; in [5], 0.95%; in data set [6] it was 60%. The Activity is 9% in [7]; 34% in [8]; 54% in data set [9]; 99% in data set [10]; 9.6% in data set [11]; 91% in data set [12]. The Activity came out at 64% in data set [14]; 65% in data set [15]; 87% in data set [16]; 28% in [17]; 0.1% in data set [18]; 100% in data set [19]. Moreover, the Activity amounted to 39% in data set [20]; 91% in data set [21]; 12% in data set [22]; 5.6% in [23]; 0% in [24]. The concentration at 8 h in [13] was found to be 110 nM.
